Experimental data published in ChEMBL document CHEMBL5030525, “Design, synthesis and antitumor activity evaluation of trifluoromethyl-substituted pyrimidine derivatives” (Bioorg Med Chem Lett, 2021).

Legend:
Type in all cases: functional, cell-based
PC-3 = assay: Antiproliferative activity against human PC-3 cells assessed as inhibition of cell growth measured after 72 hrs by MTT assay; conditions: PC-3, 72 h
Procedure, shortened: (§1)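 Cells in log phase were seeded at 3000–5000 per well and cultured 24 h at 37 °C, then exposed to a range of compound concentrations in fresh medium for 72 h. MTT was added and incubated 4 h at 37 °C, formazan was dissolved in DMSO, and absorbance was read at 490 nm. IC50 was taken from survival rate, as mean ± SD of three independent experiments. Stocks were 10 mM in DMSO.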

MGC-803 = assay: Antiproliferative activity against human MGC-803 cells assessed as inhibition of cell growth measured after 72 hrs by MTT assay; conditions: MGC-803, 72 h; procedure, shortened: as §1
MCF7 = assay: Antiproliferative activity against human MCF7 cells assessed as inhibition of cell growth measured after 72 hrs by MTT assay; conditions: MCF7, 72 h; procedure, shortened: as §1
NCI-H1975 = assay: Antiproliferative activity against human NCI-H1975 cells assessed as inhibition of cell growth measured after 72 hrs by MTT assay; conditions: NCI-H1975, 72 h; procedure, shortened: as §1

| IC50 (PC-3) [µM] | IC50 (MGC-803) [µM] | IC50 (MCF7) [µM] | IC50 (NCI-H1975) [µM] | Structure (SMILES) |
| --- | --- | --- | --- | --- |
| 15.9 | 5.87 | 10.7 | 6.21 | FC(F)(F)c1ccc(CSc2nc(N3CCNCC3)cc(C(F)(F)F)n2)cc1 |
| 5.92 | 18.7 | 12.4 | 5.07 | C=CC(=O)Nc1cccc(Nc2cc(C(F)(F)F)nc(SCc3cccc(C(F)(F)F)c3)n2)c1 |
| > 50 | 28.6 | > 50 | 14 | FC(F)(F)c1ccc(CSc2nc(Sc3ncccn3)cc(C(F)(F)F)n2)cc1 |
| 40.6 | 22.2 | > 50 | > 50 | CC(C)(C)OC(=O)N1CCN(c2cc(C(F)(F)F)nc(SCc3ccc(C(F)(F)F)cc3)n2)CC1 |
| 40.6 | 24.5 | 44.9 | 24.2 | FC(F)(F)c1ccc(CSc2nc(SC3=NCCS3)cc(C(F)(F)F)n2)cc1 |
| 9.22 | 9.25 | 14.9 | 10.1 | C=CC(=O)Nc1cccc(Nc2cc(C(F)(F)F)nc(SCc3ccc(F)cc3)n2)c1 |
| > 50 | 35.2 | > 50 | 18.3 | FC(F)(F)c1ccc(CSc2nc(N3CCN(c4ncccn4)CC3)cc(C(F)(F)F)n2)cc1 |
| 35 | 41.4 | > 50 | 22.1 | Fc1ccc(Nc2cc(C(F)(F)F)nc(SCc3ccc(C(F)(F)F)cc3)n2)cc1Cl |
| 25.2 | > 50 | 43.2 | 23.9 | FC(F)(F)c1ccc(CSc2nc(Sc3ccccn3)cc(C(F)(F)F)n2)cc1 |
| 40.8 | > 50 | > 50 | > 50 | FC(F)(F)c1ccc(CSc2nc(N3CCOCC3)cc(C(F)(F)F)n2)cc1 |
| > 50 | 23.5 | > 50 | 17.4 | FC(F)(F)c1ccc(CSc2nc(N3CCN(c4ccccn4)CC3)cc(C(F)(F)F)n2)cc1 |
| 27.2 | 25.6 | 22 | 15 | CCN1CCN(c2cc(C(F)(F)F)nc(SCc3ccc(C(F)(F)F)cc3)n2)CC1 |
| 14.1 | 19.2 | > 50 | 17.4 | Fc1ccc(Nc2cc(C(F)(F)F)nc(SCc3ccc(C(F)(F)F)cc3)n2)cc1 |

The remaining lines, values behind:

| Structure (SMILES) | IC50 (PC-3) [µM] | IC50 (MGC-803) [µM] | IC50 (MCF7) [µM] | IC50 (NCI-H1975) [µM] |
| --- | --- | --- | --- | --- |
| C=CC(=O)Nc1cccc(Nc2cc(C(F)(F)F)nc(SCc3cnc(Cl)s3)n2)c1 | 11.5 | 38.3 | 10.7 | 10.9 |
| C=CC(=O)Nc1cccc(Nc2cc(C(F)(F)F)nc(SCC3CC3)n2)c1 | 12.6 | 38.7 | 14.2 | 19.2 |
| C=CC(=O)Nc1cccc(Nc2cc(C(F)(F)F)nc(SCc3c(Cl)cccc3Cl)n2)c1 | 14.6 | 34.7 | 9.66 | 9.03 |
| C=CC(=O)Nc1cccc(Nc2cc(C(F)(F)F)nc(SCc3ccccc3Cl)n2)c1 | 13.6 | 28.4 | 11.8 | 13.1 |
| C=CC(=O)Nc1cccc(Nc2cc(C(F)(F)F)nc(SCc3ccc(Br)cc3)n2)c1 | 6.32 | 29.4 | 11.7 | 6.44 |
| C=CC(=O)Nc1cccc(Nc2cc(C(F)(F)F)nc(SCC3CCOCC3)n2)c1 | 8.96 | 28.3 | 17.7 | 16.3 |
| C=CC(=O)Nc1cccc(Nc2cc(C(F)(F)F)nc(SCC3CCCO3)n2)c1 (centres undefined) | 12.9 | 37.2 | 18.3 | 17.6 |
| C=CC(=O)Nc1cccc(Nc2cc(C(F)(F)F)nc(SCc3ccccc3)n2)c1 | 14.2 | 22.3 | 19.1 | 21.9 |
| C=CC(=O)Nc1cccc(Nc2cc(C(F)(F)F)nc(SCc3cccc(Br)c3)n2)c1 | 7.44 | 22.8 | 14.3 | 7.44 |
| C=CC(=O)Nc1cccc(Nc2cc(C(F)(F)F)nc(SCc3cccc(F)c3)n2)c1 | 8.57 | 7.14 | 23 | 13.7 |
| C=CC(=O)Nc1cccc(Nc2cc(C(F)(F)F)nc(SCC3CCCCC3)n2)c1 | 12.5 | 34.1 | 11.2 | 18 |
| C=CC(=O)Nc1cccc(Nc2cc(C(F)(F)F)nc(SCc3ccc(Cl)cc3Cl)n2)c1 | 6.66 | 18.6 | 6.25 | 15.3 |
| C=CC(=O)Nc1cccc(Nc2cc(C(F)(F)F)nc(SCc3cccc(OC)c3)n2)c1 | 11.5 | 32.4 | 8.91 | 9.45 |
